pIC50: −log10 of the molar value. Converted amounts (≈) assume the structure as drawn.
Experiments:
Salmonella typhimurium = assay: Antibacterial activity against Salmonella typhimurium IFO13245 assessed as growth inhibition at 128 to 0.002 mg/L incubated for 18 hrs at 37 degC by agar dilution method; format: functional, Salmonella enterica subsp. enterica serovar Typhimurium; settings: Salmonella enterica, IFO13245, 18 h
Outline: (§1)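 Agar dilution on Mueller Hinton agar per Japanese Society of Chemotherapy standard method; about 10⁴ cfu inoculated onto plates holding two-fold dilution series; incubation 37°C, 18 h; MIC read as growth endpoint.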

[1] = Drug excretion in Sprague-Dawley rat assessed as unmetabolized form at 5 mg/kg, iv after 24 hrs by HPLC; format: ADME, organism-based; settings: in vivo, read-out: Drug excretion
Outline: (§2)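 Six-week male Sprague-Dawley rats, fasted overnight; oral dose suspended in 0.5% methylcellulose, iv dose dissolved in 0.04 N NaOH. Urine from intact rats in metabolic cages, bile from bile duct-cannulated rats, 0–24 h. Bile alkaline-hydrolysed (1 N NaOH, 37°C, 1 h) to convert glucuronides; HPLC with UV 290 nm and internal standard; % of dose; mean ± S.D., three rats.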

[2] = Drug excretion in Sprague-Dawley rat bile assessed as unmetabolized form at 10 mg/kg, po after 24 hrs by HPLC; format: ADME, organism-based; settings: read-out: Drug excretion; outline: as §2
[3] = Solubility of the compound in JP2 solution at pH 6.8 after 24 hrs at 25 degC by HPLC; format: physicochemical
Outline: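 Excess solid shaken in JP2 (50 mM potassium dihydrogenphosphate, pH 6.8) at 25°C for 24 h to equilibrium, filtered 0.45 µm; filtrate concentration by reversed-phase UPLC, UV 290 nm; mean ± S.D., n=3.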

Proteus mirabilis = assay: Antibacterial activity against Proteus mirabilis IFO3849 assessed as growth inhibition at 128 to 0.002 mg/L incubated for 18 hrs at 37 degC by agar dilution method; format: functional; settings: IFO3849, 18 h; outline: as §1
Escherichia coli [4] = assay: Antibacterial activity against Escherichia coli 177 assessed as growth inhibition at 128 to 0.002 mg/L incubated for 18 hrs at 37 degC by agar dilution method; format: functional; settings: Escherichia coli, 177, 18 h; outline: as §1
Enterobacter cloacae = assay: Antibacterial activity against Enterobacter cloacae IFO13535 assessed as growth inhibition at 128 to 0.002 mg/L incubated for 18 hrs at 37 degC by agar dilution method; format: functional; settings: IFO13535, 18 h; outline: as §1
Pseudomonas aeruginosa [5] = assay: Antibacterial activity against Pseudomonas aeruginosa 15846 assessed as growth inhibition at 128 to 0.002 mg/L incubated for 18 hrs at 37 degC by agar dilution method; format: functional; settings: Pseudomonas aeruginosa, 15846, 18 h; outline: as §1
[6] = Oral drug absorption in Sprague-Dawley rat at 10 mg/kg, po after 24 hrs by HPLC; format: ADME, organism-based; settings: in vivo
Outline: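 Absorption rate computed as total urinary plus biliary excretion (% of dose, summed means) after oral dosing divided by total after iv dosing; excretion measured in fasted male Sprague-Dawley rats by HPLC over 24 h, bile glucuronides alkaline-hydrolysed.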

Serratia marcescens [7] = assay: Antibacterial activity against Serratia marcescens T-55 assessed as growth inhibition at 128 to 0.002 mg/L incubated for 18 hrs at 37 degC by agar dilution method; format: functional; settings: T-55, 18 h; outline: as §1
[8] = Drug excretion in Sprague-Dawley rat at 10 mg/kg, po after 24 hrs by HPLC; format: ADME, organism-based; settings: in vivo, read-out: Drug excretion; outline: as §2
Pseudomonas aeruginosa [9] = assay: Antibacterial activity against Pseudomonas aeruginosa E-2 assessed as growth inhibition at 128 to 0.002 mg/L incubated for 18 hrs at 37 degC by agar dilution method; format: functional; settings: E-2, 18 h; outline: as §1
Escherichia coli [10] = assay: Antibacterial activity against Escherichia coli KC-14 assessed as growth inhibition at 128 to 0.002 mg/L incubated for 18 hrs at 37 degC by agar dilution method; format: functional; settings: KC-14, 18 h; outline: as §1
[11] = system: Acinetobacter calcoaceticus; assay: Antibacterial activity against Acinetobacter calcoaceticus Ac-54 assessed as growth inhibition at 128 to 0.002 mg/L incubated for 18 hrs at 37 degC by agar dilution method; format: functional; settings: Ac-54, 18 h; outline: as §1
Serratia marcescens [12] = assay: Antibacterial activity against Serratia marcescens IFO3736 assessed as growth inhibition at 128 to 0.002 mg/L incubated for 18 hrs at 37 degC by agar dilution method; format: functional; settings: IFO3736, 18 h; outline: as §1
Escherichia coli [13] = assay: Antibacterial activity against Escherichia coli NIHJ assessed as growth inhibition at 128 to 0.002 mg/L incubated for 18 hrs at 37 degC by agar dilution method; format: functional; outline: as §1
Proteus vulgaris = assay: Antibacterial activity against Proteus vulgaris IFO3167 assessed as growth inhibition at 128 to 0.002 mg/L incubated for 18 hrs at 37 degC by agar dilution method; format: functional; settings: IFO3167, 18 h; outline: as §1
DNA gyrase = DNA gyrase (Escherichia coli, UniProt P0AES4+P0AES6); assay: Inhibition of Escherichia coli DNA gyrase preincubated for 5 mins at 37 degC before addition of relaxed pBR322 as substrate by supercoiling assay; format: protein-complex assay
[14] = Drug excretion in Sprague-Dawley rat urine at 10 mg/kg, po after 24 hrs by HPLC; format: ADME, organism-based; settings: read-out: Drug excretion; outline: as §2
[15] = Passive permeability of the compound after 5 hrs at 25 degC by PAMPA assay; format: physicochemical; settings: read-out: Peff
Outline: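 PAMPA: 10 µM compound in PBS with 5% MeOH in donor, PBS acceptor; 25°C, 5 h; both sides quantified by HPLC; Peff derived from donor/acceptor concentrations, volumes, 0.3 cm² filter area and 18,000 s; mean ± S.D., n=3.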

Citrobacter freundii = assay: Antibacterial activity against Citrobacter freundii IFO1268 assessed as growth inhibition at 128 to 0.002 mg/L incubated for 18 hrs at 37 degC by agar dilution method; format: functional; settings: IFO1268, 18 h; outline: as §1
Klebsiella pneumoniae [16] = assay: Antibacterial activity against Klebsiella pneumoniae KC-1 assessed as growth inhibition at 128 to 0.002 mg/L incubated for 18 hrs at 37 degC by agar dilution method; format: functional; settings: KC-1, 18 h; outline: as §1
Providencia rettgeri = assay: Antibacterial activity against Providencia rettgeri W1008 assessed as growth inhibition at 128 to 0.002 mg/L incubated for 18 hrs at 37 degC by agar dilution method; format: functional; settings: W1008, 18 h; outline: as §1
Morganella morganii = assay: Antibacterial activity against Morganella morganii W1026 assessed as growth inhibition at 128 to 0.002 mg/L incubated for 18 hrs at 37 degC by agar dilution method; format: functional; settings: W1026, 18 h; outline: as §1
[17] = Drug excretion in Sprague-Dawley rat urine at 5 mg/kg, iv after 24 hrs by HPLC; format: ADME, organism-based; settings: read-out: Drug excretion; outline: as §2
[18] = Drug excretion in Sprague-Dawley rat bile assessed as unmetabolized form at 5 mg/kg, iv after 24 hrs by HPLC; format: ADME, organism-based; settings: read-out: Drug excretion; outline: as §2
Klebsiella pneumoniae [19] = assay: Antibacterial activity against Klebsiella pneumoniae DT-S assessed as growth inhibition at 128 to 0.002 mg/L incubated for 18 hrs at 37 degC by agar dilution method; format: functional; outline: as §1
Pseudomonas aeruginosa [20] = assay: Antibacterial activity against Pseudomonas aeruginosa IFO3445 assessed as growth inhibition at 128 to 0.002 mg/L incubated for 18 hrs at 37 degC by agar dilution method; format: functional; settings: IFO3445, 18 h; outline: as §1

For CCNC1CN(c2c(F)cc3c(=O)c(C(=O)O)cn(-c4nc(N)c(F)cc4F)c3c2C)C1, the MIC (Salmonella typhimurium) was 0.12 µg/mL (≈ 0.268 µM), the dose excreted at 24 h [1] was 91% and the dose excreted at 24 h [2] was 49%. It also gave a solubility at 24 h [3] of 45 µg/mL (≈ 101 µM), an MIC (Proteus mirabilis) of 0.12 µg/mL (≈ 0.268 µM) and an MIC (Escherichia coli [4]) of 0.006 µg/mL (≈ 0.0134 µM). For the same compound, the MIC (Enterobacter cloacae) was 0.12 µg/mL (≈ 0.268 µM), the MIC (Pseudomonas aeruginosa [5]) was 0.12 µg/mL (≈ 0.268 µM) and the Fa at 24 h [6] was 76%. The MIC (Serratia marcescens [7]) was 0.12 µg/mL (≈ 0.268 µM), the dose excreted at 24 h [8] was 69% and the MIC (Pseudomonas aeruginosa [9]) was 0.12 µg/mL (≈ 0.268 µM). For the same compound, the MIC (Escherichia coli [10]) was 0.006 µg/mL (≈ 0.0134 µM), the MIC [11] was 0.12 µg/mL (≈ 0.268 µM) and the MIC (Serratia marcescens [12]) was 0.12 µg/mL (≈ 0.268 µM). It also gave an MIC (Escherichia coli [13]) of 0.006 µg/mL (≈ 0.0134 µM), an MIC (Proteus vulgaris) of 0.12 µg/mL (≈ 0.268 µM) and a pIC50 (DNA gyrase) of 6.76. The dose excreted at 24 h [14] was 20%, the Papp at 5 h [15] was 0.29 ×10⁻⁶ cm/s and the MIC (Citrobacter freundii) was 0.12 µg/mL (≈ 0.268 µM). It also gave an MIC (Klebsiella pneumoniae [16]) of 0.12 µg/mL (≈ 0.268 µM), an MIC (Providencia rettgeri) of 0.12 µg/mL (≈ 0.268 µM) and an MIC (Morganella morganii) of 0.12 µg/mL (≈ 0.268 µM). For the same compound, the dose excreted at 24 h [17] was 41%, the dose excreted at 24 h [18] was 51% and the MIC (Klebsiella pneumoniae [19]) was 0.12 µg/mL (≈ 0.268 µM). For the same compound, the MIC (Pseudomonas aeruginosa [20]) was 0.12 µg/mL (≈ 0.268 µM).
